According to ChEMBL document CHEMBL4190227, “Syntheses, toxicities and anti-inflammation of H2S-donors based on non-steroidal anti-inflammatory drugs” (Eur J Med Chem, 2017):

Legend:
[1] = Drug degradation in phosphate buffer assessed as H2S release by measuring test compound half life at 40 uM measured every 5 mins in presence of TECP by UV-Vis spectrometry; format: physicochemical
How it was run: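 Sulfide release at 37.5 °C: donor (40 mM THF stock) added to pH 7.4 phosphate buffer with 1.0 mM TECP; aliquots taken every 5 min into methylene blue cocktail (zinc acetate, N,N-dimethyl-1,4-phenylenediamine, FeCl3 in HCl), A670 read 15 min later; H2S from Na2S calibration curve; concentration vs time curve; four independent experiments.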

[2] = species on record: Danio rerio; test: Toxicity in AB zebrafish embryo assessed as embryonic spontaneous movement frequencies per minute at 1 to 20 uM measured at 24 hrs post fertilization by stereoscopic dissecting light microscopic analysis (reference value: 15 /min); format: organism-based; conditions: in vivo
How it was run: (§1)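 AB embryos exposed from 4 to 24 hpf to compound (0.5–20 μM) or DMF vehicle (1:1000); ten embryos per group chosen randomly; spontaneous movement recorded under stereoscopic dissecting microscope, frequency per min counted at 24 hpf; three independent experiments, mean ± SD.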

[3] = species on record: Danio rerio; test: Toxicity in AB zebrafish embryo assessed as bent spine at 0.5 uM measured at 96 hrs post fertilization by stereoscopic dissecting light microscopic analysis; format: organism-based; conditions: in vivo
How it was run: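 AB embryos exposed from 4 hpf through 96 hpf to compound or DMF vehicle (1:1000); malformations scored at 96 hpf under stereoscopic dissecting microscope; 100 embryos per group in three replicates; three independent experiments, mean ± SD.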

[4] = system: RAW264.7; test: Antiinflammatory activity in mouse RAW264.7 cells assessed as reduction in LPS-induced TNFalpha levels incubated for 24 hrs post LPS induction by ELISA; format: functional, cell-based
How it was run: (§2)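 LPS (1 μg/mL) for 4 h, then compound at 10, 50, 100 μM for 24 h; cells lysed in RIPA, spun 12,000×g 10 min, protein normalised by BCA to 0.1 mg/mL; target (TNF-α, HO-1, IL-10 or COX-2) quantified by sandwich ELISA kit with mouse-specific polyclonal antibodies; four independent experiments.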

[5] = Drug degradation in phosphate buffer assessed as H2S release by measuring test compound half life at 40 uM measured every 5 mins in presence of L-cysteine by UV-Vis spectrometry; format: physicochemical
How it was run: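 Sulfide release at 37.5 °C: donor (40 mM THF stock) added to pH 7.4 phosphate buffer with 1.0 mM L-cysteine; aliquots taken every 5 min into zinc acetate/N,N-dimethyl-1,4-phenylenediamine/FeCl3 in HCl, A670 read 15 min later; H2S quantified against Na2S standard curve (5–150 μM); release curve plotted vs time; four independent experiments.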

[6] = Toxicity in AB zebrafish embryo assessed as percentage of embryos alive at 10 uM measured at 120 hrs post fertilization by dissecting light microscopic analysis relative to DMF; format: organism-based, Danio rerio; conditions: read-out: Activity
How it was run: (§3)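 Wild-type AB zebrafish embryos, collected within 1 h of lights-on and washed in E3 medium, were exposed one embryo per well in 200 μL test solution, with plates sealed against evaporation. There were 100 embryos per group, split into three replicate groups. Mortality was recorded at 24–168 hpf. DMF vehicle (1:1000) served as control. Results are mean ± SD of three replicates.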

[7] = Toxicity in AB zebrafish embryo assessed as percentage of embryos alive at 20 uM measured at 120 hrs post fertilization by dissecting light microscopic analysis relative to DMF; format: organism-based, Danio rerio; conditions: read-out: Activity; how it was run: as §3
[8] = species on record: Danio rerio; test: Toxicity in AB zebrafish embryo assessed as embryonic spontaneous movement frequencies per minute at 5 uM measured at 24 hrs post fertilization by stereoscopic dissecting light microscopic analysis (reference value: 15.9 /min); format: organism-based; conditions: in vivo; how it was run: as §1
[9] = target: T1, Nitric oxide synthase, inducible (Mus musculus) (UniProt P29477); test: Inhibition of iNOS in mouse RAW264.7 cells assessed as reduction in LPS-induced NO production at 50 uM administered for 24 hrs post LPS induction by Griess method relative to control; format: cell-based
T1 sequence (whole entry): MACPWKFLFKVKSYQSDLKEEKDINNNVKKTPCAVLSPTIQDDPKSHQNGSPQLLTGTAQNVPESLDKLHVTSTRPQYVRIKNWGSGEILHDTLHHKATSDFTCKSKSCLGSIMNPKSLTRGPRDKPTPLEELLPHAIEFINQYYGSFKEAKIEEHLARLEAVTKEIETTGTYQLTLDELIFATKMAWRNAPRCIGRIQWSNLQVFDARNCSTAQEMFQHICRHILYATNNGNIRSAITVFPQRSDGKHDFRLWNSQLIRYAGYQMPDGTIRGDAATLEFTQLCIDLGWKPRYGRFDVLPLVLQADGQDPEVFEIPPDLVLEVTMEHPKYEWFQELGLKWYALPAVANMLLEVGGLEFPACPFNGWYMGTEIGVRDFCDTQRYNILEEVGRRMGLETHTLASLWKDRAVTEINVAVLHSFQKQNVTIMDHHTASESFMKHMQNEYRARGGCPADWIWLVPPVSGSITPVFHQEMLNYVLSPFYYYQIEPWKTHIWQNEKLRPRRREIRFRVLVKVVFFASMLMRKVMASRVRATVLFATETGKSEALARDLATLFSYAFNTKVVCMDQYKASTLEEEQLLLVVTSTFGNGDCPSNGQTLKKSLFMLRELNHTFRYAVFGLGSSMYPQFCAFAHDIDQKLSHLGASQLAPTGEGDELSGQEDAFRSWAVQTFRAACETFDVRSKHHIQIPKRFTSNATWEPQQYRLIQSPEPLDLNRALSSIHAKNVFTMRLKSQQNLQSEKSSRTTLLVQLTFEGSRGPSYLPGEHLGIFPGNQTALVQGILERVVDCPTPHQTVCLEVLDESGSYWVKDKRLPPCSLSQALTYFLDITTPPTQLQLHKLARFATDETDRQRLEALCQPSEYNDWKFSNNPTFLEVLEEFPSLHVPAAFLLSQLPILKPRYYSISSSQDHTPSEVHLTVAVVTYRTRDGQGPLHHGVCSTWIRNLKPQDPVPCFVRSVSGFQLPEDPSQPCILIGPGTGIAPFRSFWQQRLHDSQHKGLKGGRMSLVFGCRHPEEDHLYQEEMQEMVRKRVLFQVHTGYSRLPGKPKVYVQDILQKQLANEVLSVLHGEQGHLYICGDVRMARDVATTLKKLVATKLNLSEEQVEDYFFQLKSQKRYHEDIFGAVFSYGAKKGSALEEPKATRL
How it was run: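 RAW264.7 cells stimulated with LPS 1 μg/mL for 4 h, then compound (10, 50, 100 μM) for 24 h; culture medium reacted with Griess reagents I and II, absorbance 570 nm; nitrite from sodium nitrite standard curve (0–100 μM in medium); four independent experiments, mean ± SD.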

[10] = system: RAW264.7; test: Antiinflammatory activity in mouse RAW264.7 cells assessed as LPS-induced TNFalpha levels at 100 uM incubated for 24 hrs post LPS induction by ELISA relative to control; format: functional; how it was run: as §2
[11] = system: RAW264.7; test: Antiinflammatory activity in mouse RAW264.7 cells assessed as increase in IL10 levels at 100 uM measured after 24 hrs in absence of LPS by ELISA relative to control; format: functional
How it was run: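 Macrophages exposed 24 h to 10, 50, 100 μM without LPS; lysates (RIPA, 12,000×g spin) normalised by BCA to 0.1 mg/mL protein; IL-10 measured by mouse-specific sandwich ELISA kit; four independent experiments, mean ± SD.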

Row | Structure (SMILES) | half-life at 40 µM [1] | Activity [2] | Activity [3] | Activity [4] | half-life at 40 µM [5] | survival at 120 h, 10 µM [6] | survival at 120 h, 20 µM [7] | Activity [8] | inhibition [9] | Activity [10] | fold change (FC) [11]
1 | CC(C)Cc1ccc(C(C)C(=O)Oc2ccc(C(N)=S)cc2)cc1 (configuration not stated) | 20.1 min | 11 min⁻¹ | Toxic | Dose-dependent effect |  |  |  |  |  |  | 
2 | CC(=O)Nc1ccc(OC(=O)CCCCC2CCSS2)cc1 (configuration not stated) |  |  |  | Dose-dependent effect | 14.1 min | 51% | 41% | 14.1 min⁻¹ | 60% | 50% | 3
